Measured values: ChEMBL document CHEMBL5329156, “Discovery and development of novel substituted monohydrazides as potent antifungal agents” (RSC Med Chem, 2023)
Calls of active or inactive are those of the source.

Experiments:
Candida albicans [1] = test: Antifungal activity against Candida albicans ATCC 10231 assessed as fungal growth inhibition by double dilution method; type: functional
In short: (§1)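 Broth microdilution after CLSI M27-A3/M38-A2 with minor changes. Single colony grown overnight in YPD at 35 °C, 200 rpm. Compound final range 0.06-31.3 µg/mL; incubated 48 h at 35 °C.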

Candida albicans [2] = test: Antifungal activity against Candida albicans ATCC 64124 assessed as fungal growth inhibition by double dilution method; type: functional
In short: (§2)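 Broth microdilution after CLSI M27-A3/M38-A2 with minor modifications. A single colony was grown overnight in YPD at 35 °C with shaking at 200 rpm. Cells were mixed 1:1 with compound (final 0.06-31.3 µg/mL, from DMSO stocks) and incubated 48 h at 35 °C.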

Candida albicans [3] = test: Antifungal activity against itraconazole/fluconazole susceptible Candida albicans ATCC MYA-2876 assessed as fungal growth inhibition by double dilution method; type: functional; in short: as §2
Candida albicans [4] = test: Antifungal activity against itraconazole/fluconazole resistant Candida albicans ATCC 90819 assessed as fungal growth inhibition by double dilution method; type: functional; in short: as §2
Candida albicans [5] = test: Antifungal activity against itraconazole/fluconazole susceptible Candida albicans ATCC MYA-2310 assessed as fungal growth inhibition by double dilution method; type: functional; in short: as §2
Candida albicans [6] = test: Antifungal activity against itraconazole/fluconazole resistant Candida albicans ATCC MYA-1237 assessed as fungal growth inhibition by double dilution method; type: functional; in short: as §2
Candida albicans [7] = test: Antifungal activity against itraconazole/fluconazole resistant Candida albicans ATCC MYA-1003 assessed as fungal growth inhibition by double dilution method; type: functional; in short: as §2
Nakaseomyces glabratus [8] = test: Antifungal activity against Candida glabrata ATCC 2001 assessed as fungal growth inhibition by double dilution method; type: functional; in short: as §1
Pichia kudriavzevii [9] = test: Antifungal activity against Pichia kudriavzevii ATCC 6258 assessed as fungal growth inhibition by double dilution method; type: functional; in short: as §1
Nakaseomyces glabratus [10] = test: Antifungal activity against Candida glabrata ATCC 22019 assessed as fungal growth inhibition by double dilution method; type: functional; in short: as §1
[Candida] auris [11] = Antifungal activity against Candida auris AR Bank # 0384 assessed as fungal growth inhibition by double dilution method; type: functional; conditions: Candidozyma auris; in short: as §1
[Candida] auris [12] = Antifungal activity against Candida auris AR Bank # 0390 assessed as fungal growth inhibition by double dilution method; type: functional; conditions: Candidozyma auris; in short: as §1
Cryptococcus neoformans = test: Antifungal activity against Cryptococcus neoformans ATCC MYA-895 assessed as fungal growth inhibition by double dilution method; type: functional; in short: as §1
Aspergillus terreus = test: Antifungal activity against Aspergillus terreus ATCC MYA-3633 assessed as fungal growth inhibition by double dilution method; type: functional
Aspergillus fumigatus [13] = test: Antifungal activity against Aspergillus fumigatus NRRL 163 assessed as fungal growth inhibition by double dilution method; type: functional
Aspergillus flavus = test: Antifungal activity against Aspergillus flavus ATCC MYA-3631 assessed as fungal growth inhibition by double dilution method; type: functional
Aspergillus nidulans = test: Antifungal activity against Aspergillus nidulans ATCC 38163 assessed as fungal growth inhibition by double dilution method; type: functional
Aspergillus fumigatus [14] = test: Antifungal activity against Aspergillus fumigatus NRRL 5109 assessed as fungal growth inhibition by double dilution method; type: functional
Aspergillus fumigatus [15] = test: Antifungal activity against Aspergillus fumigatus NRRL 6113 assessed as fungal growth inhibition by double dilution method; type: functional
[Candida] auris [16] = Antifungal activity against Candida auris AR Bank # 381 assessed as fungal growth inhibition by double dilution method; type: functional; conditions: Candidozyma auris; in short: as §1
[Candida] auris [17] = Antifungal activity against Candida auris AR Bank # 382 assessed as fungal growth inhibition by double dilution method; type: functional; conditions: Candidozyma auris; in short: as §1
[Candida] auris [18] = Antifungal activity against Candida auris AR Bank # 383 assessed as fungal growth inhibition by double dilution method; type: functional; conditions: Candidozyma auris; in short: as §1
[Candida] auris [19] = Antifungal activity against Candida auris AR Bank # 384 assessed as fungal growth inhibition by double dilution method; type: functional; conditions: Candidozyma auris; in short: as §1
[Candida] auris [20] = Antifungal activity against Candida auris AR Bank # 385 assessed as fungal growth inhibition by double dilution method; type: functional; conditions: Candidozyma auris; in short: as §1
[Candida] auris [21] = Antifungal activity against Candida auris AR Bank # 386 assessed as fungal growth inhibition by double dilution method; type: functional; conditions: Candidozyma auris; in short: as §1
[Candida] auris [22] = Antifungal activity against Candida auris AR Bank # 387 assessed as fungal growth inhibition by double dilution method; type: functional; conditions: Candidozyma auris; in short: as §1
[Candida] auris [23] = Antifungal activity against Candida auris AR Bank # 388 assessed as fungal growth inhibition by double dilution method; type: functional; conditions: Candidozyma auris; in short: as §1
[Candida] auris [24] = Antifungal activity against Candida auris AR Bank # 389 assessed as fungal growth inhibition by double dilution method; type: functional; conditions: Candidozyma auris; in short: as §1
[Candida] auris [25] = Antifungal activity against Candida auris AR Bank # 390 assessed as fungal growth inhibition by double dilution method; type: functional; conditions: Candidozyma auris; in short: as §1
Candida duobushaemulonii [26] = test: Antifungal activity against Candida duobushaemulonii AR Bank # 391 assessed as fungal growth inhibition by double dilution method; type: functional; conditions: Candidozyma duobushaemuli; in short: as §1
Candida duobushaemulonii [27] = test: Antifungal activity against Candida duobushaemulonii AR Bank # 392 assessed as fungal growth inhibition by double dilution method; type: functional; conditions: Candidozyma duobushaemuli; in short: as §1
[Candida] haemuloni [28] = Antifungal activity against Candida haemulonii AR Bank # 393 assessed as fungal growth inhibition by double dilution method; type: functional; conditions: Candidozyma haemuli; in short: as §1
Candida duobushaemulonii [29] = test: Antifungal activity against Candida duobushaemulonii AR Bank # 394 assessed as fungal growth inhibition by double dilution method; type: functional; conditions: Candidozyma duobushaemuli; in short: as §1
[Candida] haemuloni [30] = Antifungal activity against Candida haemulonii AR Bank # 395 assessed as fungal growth inhibition by double dilution method; type: functional; conditions: Candidozyma haemuli; in short: as §1
Kodamaea ohmeri = test: Antifungal activity against Kodamaea ohmeri AR Bank # 396 assessed as fungal growth inhibition by double dilution method; type: functional; in short: as §1
Pichia kudriavzevii [31] = test: Antifungal activity against Pichia kudriavzevii AR Bank # 397 assessed as fungal growth inhibition by double dilution method; type: functional; in short: as §1
Clavispora lusitaniae = test: Antifungal activity against Clavispora lusitaniae AR Bank # 398 assessed as fungal growth inhibition by double dilution method; type: functional; in short: as §1
Saccharomyces cerevisiae [32] = test: Antifungal activity against Saccharomyces cerevisiae AR Bank # 399 assessed as fungal growth inhibition by double dilution method; type: functional; in short: as §1
Saccharomyces cerevisiae [33] = test: Antifungal activity against Saccharomyces cerevisiae AR Bank # 400 assessed as fungal growth inhibition by double dilution method; type: functional; in short: as §1
J774.A1 = test: Cytotoxicity against J774A.1 cells assessed as reduction in cell viability at 31.3 microg/ml; type: toxicity, cell-based; conditions: mouse, dose 31.3 µg/ml
In short: (§3)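 Cells in DMEM with 10% FBS and 1% Pen/Strep, seeded at 10,000 cells/well and held overnight at 37 °C, 5% CO2. Compounds added at final 31.3-0.12 µg/mL (0.05% DMSO vehicle) for 24 h. Resazurin then added for 6 h; fluorescence read at ex 560/em 590. Triton X-100 1% as positive control; values normalized to vehicle. Run in quadruplicate.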

HEK293 = test: Cytotoxicity against human HEK-293 cells assessed as reduction in cell viability at 31.3 microg/ml; type: toxicity, cell-based; conditions: dose 31.3 µg/ml; in short: as §3
Candida albicans [34] = test: Antibiofilm activity against Candida albicans ATCC 10231 assessed as reduction in biofilm production at 1.96 to 3.9 microg/ml by biofilm formation assay; type: functional, organism-based; conditions: dose 1.96-3.9 µg/ml

O=C(NNc1ccc(F)cc1)c1ccccn1
0.24 mg/L: MIC (Cryptococcus neoformans) | MIC ([Candida] haemuloni [28]) | MIC (Candida duobushaemulonii [29]) | MIC (Kodamaea ohmeri) | MIC (Pichia kudriavzevii [31])
3.9 mg/L: MIC (Candida albicans [3]) | MIC ([Candida] auris [11]) | MIC ([Candida] auris [19]) | MIC (Saccharomyces cerevisiae [32])
15.6 mg/L: MIC (Aspergillus fumigatus [15])
0.12 mg/L: MIC (Candida albicans [1]) | MIC (Pichia kudriavzevii [9]) | MIC ([Candida] haemuloni [30])
0.98 mg/L: MIC (Candida albicans [2]) | MIC (Candida albicans [4]) | MIC ([Candida] auris [12]) | MIC ([Candida] auris [16]) | MIC ([Candida] auris [20]) | MIC ([Candida] auris [22]) | MIC ([Candida] auris [23]) | MIC ([Candida] auris [25])
31.3 mg/L: MIC (Aspergillus fumigatus [13]) | MIC (Aspergillus flavus)
7.8 mg/L: MIC (Aspergillus fumigatus [14])
Non-Toxic: Activity (J774.A1) | Activity (HEK293)
0.49 mg/L: MIC (Candida albicans [7]) | MIC (Aspergillus nidulans) | MIC ([Candida] auris [21]) | MIC ([Candida] auris [24]) | MIC (Candida duobushaemulonii [26]) | MIC (Candida duobushaemulonii [27])
active: Activity (Candida albicans [34])
1.95 mg/L: MIC (Candida albicans [5]) | MIC (Candida albicans [6]) | MIC (Nakaseomyces glabratus [8]) | MIC (Nakaseomyces glabratus [10]) | MIC (Aspergillus terreus) | MIC ([Candida] auris [17]) | MIC ([Candida] auris [18]) | MIC (Clavispora lusitaniae) | MIC (Saccharomyces cerevisiae [33])
